Data reported in ChEMBL document CHEMBL1124498.
Several values for one entry are separate records, joined by “and”; a condition that tells them apart may be missing. Equal values may be shown once.

What was measured:
[1] = test system: aldehyde dehydrogenase (Saccharomyces cerevisiae); assay: In vitro inhibition of yeast aldehyde dehydrogenase; design: concentration or dose not given beside the values; details: concentration not given here
[2] = test system: aldehyde dehydrogenase (Saccharomyces cerevisiae); assay: In vitro inhibition of yeast aldehyde dehydrogenase is evaluated by the formation of NADH
Saccharomyces cerevisiae [3] = assay: In vitro inhibition of yeast […] at 1 uM concentration of compound
Saccharomyces cerevisiae [4] = assay: In vitro inhibition of yeast […] at 100 uM concentration of compound
Saccharomyces cerevisiae [5] = assay: In vitro inhibition of yeast […] is evaluated by the formation of NADH at 100 uM concentration of compound
In short: (§1)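 Commercial yeast AlDH (0.074 IU) was preincubated 10 min at 0 °C with test agent added in acetone, in 100 mM potassium phosphate pH 7.4 containing 1.0 mM NAD+. Concentration is the final level in this primary mix. A 20-µL aliquot went into 0.5 mM NAD+, 1.0 mM EDTA, 30% glycerol, 80 mM potassium phosphate pH 8.0; reaction started with benzaldehyde (0.6 µmol); NADH read at 340 nm.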

[6] = target: T1, Aldehyde dehydrogenase, mitochondrial (Rattus norvegicus) (UniProt P11884); assay: Inhibition of class II aldehyde dehydrogenase in vitro in osmotically disrupted rat liver mitochondria assayed by nmol of acetaldehyde oxidized/min.mg of protein
T1 sequence (whole entry): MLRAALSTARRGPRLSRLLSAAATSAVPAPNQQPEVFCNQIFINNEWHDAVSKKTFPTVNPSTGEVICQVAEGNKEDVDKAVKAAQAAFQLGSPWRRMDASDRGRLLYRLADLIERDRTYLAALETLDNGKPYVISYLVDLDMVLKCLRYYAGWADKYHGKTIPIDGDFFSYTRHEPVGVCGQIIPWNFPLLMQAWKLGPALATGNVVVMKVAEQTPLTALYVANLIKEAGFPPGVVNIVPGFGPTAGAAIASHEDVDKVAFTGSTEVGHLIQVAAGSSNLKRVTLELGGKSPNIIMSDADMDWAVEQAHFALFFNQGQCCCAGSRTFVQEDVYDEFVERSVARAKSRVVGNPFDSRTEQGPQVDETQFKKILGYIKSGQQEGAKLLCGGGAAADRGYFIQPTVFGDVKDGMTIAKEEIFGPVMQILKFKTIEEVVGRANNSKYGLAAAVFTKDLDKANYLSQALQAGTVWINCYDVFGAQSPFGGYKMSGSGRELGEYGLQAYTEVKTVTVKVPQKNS
In short: (§2)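 Liver mitochondria from overnight-fasted male rats (200–250 g), osmotically disrupted by leaving sucrose out of the medium. Preincubated 5 min at 37 °C, then acetaldehyde (200 nmol) added for 5 min. HClO4 quench; head-space GC; Lowry protein.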

[7] = target: T1, Aldehyde dehydrogenase, mitochondrial (Rattus norvegicus); assay: Percent inhibition of class II aldehyde dehydrogenase in vitro in osmotically disrupted rat liver mitochondria; details: concentration not given here
In short: as §2

[8] = target: T1, Aldehyde dehydrogenase, mitochondrial (Rattus norvegicus); assay: Percent inhibition of class II aldehyde dehydrogenase in vitro in intact rat liver mitochondria; details: concentration not given here
In short: (§3)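 Mitochondria from overnight-fasted male rats (200–250 g). Preincubated 5 min at 37 °C, then acetaldehyde (200 nmol) added for 5 min. Quenched with cold HClO4; acetaldehyde loss read by head-space GC; Lowry protein.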

[9] = target: T1, Aldehyde dehydrogenase, mitochondrial (Rattus norvegicus); assay: Inhibition of class II aldehyde dehydrogenase in vitro in intact rat liver mitochondria assayed by nmol of acetaldehyde oxidized/min.mg of protein
In short: as §3

Saccharomyces cerevisiae [10] = assay: Inhibition of yeast aldehyde dehydrogenase is evaluated by formation by NADH in vitro at 10 uM concentration of compound
In short: as §1

Saccharomyces cerevisiae [11] = assay: In vitro inhibition of yeast aldehyde dehydrogenase at 100 uM concentration of compound
In short: as §1

Saccharomyces cerevisiae [12] = assay: Inhibition of yeast […] is evaluated by formation by NADH in vitro at 10 uM concentration of compound
In short: as §1

`CCCNC(=O)N(CC(C)(C)C)S(=O)(=O)c1ccc(Cl)cc1` was tested, and the inhibition [1] was 100% and the ALDH activity (NADH formation rate) [2] was 0 nM/min.
`CCCNC(=O)N(CC(C)C)S(=O)(=O)c1ccc(Cl)cc1` showed an inhibition [1] of 100% and an ALDH activity (NADH formation rate) [2] of 0 nM/min.
In the case of `CCCNC(=O)N(CCC)S(=O)(=O)c1ccc(Cl)cc1`, the inhibition [1] is reported as 91.1% and the ALDH activity (NADH formation rate) [2] is reported as 1.3 nM/min.
With `CCCN=C=O` the inhibition (Saccharomyces cerevisiae [3]) was 8.8%, the inhibition (Saccharomyces cerevisiae [4]) was 100% and 98.5% and the AIDH activity (Saccharomyces cerevisiae [5]) was 0 nM/min.
`CCCCN(C(=O)NCCC)S(=O)(=O)c1ccc(Cl)cc1` showed an inhibition [1] of 100% and an ALDH activity (NADH formation rate) [2] of 0 nM/min.
Work on `CCN(C(=O)NC(C)(C)C)S(=O)(=O)c1ccc(Cl)cc1` yielded an inhibition [1] of 97.3% and an ALDH activity (NADH formation rate) [2] of 2.7 nM/min.
`CCCNC(=O)NS(=O)(=O)c1ccc(Cl)cc1` gave an AlDH activity [6] of 73.8 nmol/min/mg, an inhibition [7] of 0% and an inhibition [8] of 0%. It also gave an AIDH activity [9] of 28.3 nM/min.
`CCCN(C)C(=O)NS(=O)(=O)c1ccc(Cl)cc1` was tested, and the inhibition [1] was 0% and the ALDH activity (NADH formation rate) [2] was 15 nM/min.
Work on `O=C=NC1CCCCC1` yielded an inhibition (Saccharomyces cerevisiae [3]) of 12.1%, an AIDH activity (Saccharomyces cerevisiae [10]) of 0.5 nM/min and an inhibition (Saccharomyces cerevisiae [11]) of 100%. The AIDH activity (Saccharomyces cerevisiae [12]) was 12.4 nM/min, the inhibition (Saccharomyces cerevisiae [4]) was 96.5% and the AIDH activity (Saccharomyces cerevisiae [5]) was 0 nM/min.
Molecule `CCCCN=C=O` has an inhibition (Saccharomyces cerevisiae [3]) of 20.8%, an AIDH activity (Saccharomyces cerevisiae [10]) of 0.2 nM/min and an inhibition (Saccharomyces cerevisiae [11]) of 100%. It also gave an AIDH activity (Saccharomyces cerevisiae [12]) of 11.2 nM/min, an inhibition (Saccharomyces cerevisiae [4]) of 98.9% and an AIDH activity (Saccharomyces cerevisiae [5]) of 0 nM/min.
Molecule `CCCNC(=O)N(CC)S(=O)(=O)c1ccc(Cl)cc1` has an inhibition [1] of 98.6% and an ALDH activity (NADH formation rate) [2] of 1.4 nM/min.
`CCCNC(=O)N(C(C)(C)C)S(=O)(=O)c1ccc(Cl)cc1` gave an inhibition [1] of 100% and an ALDH activity (NADH formation rate) [2] of 0 nM/min.
`CCCNC(=O)N(C(C)C)S(=O)(=O)c1ccc(Cl)cc1` showed an inhibition [1] of 100% and an ALDH activity (NADH formation rate) [2] of 0 nM/min.
For `CCCNC(=O)N(C)S(=O)(=O)c1ccc(Cl)cc1`, the AIDH activity [6] was 19 nM/min, the inhibition [1] was 99.6% and the inhibition [7] was 73.7%. It also gave an inhibition [8] of 48.9%, an AIDH activity [9] of 13.4 nM/min and an ALDH activity (NADH formation rate) [2] of 0.6 nM/min.
Work on `CCCOC(=O)N(CC)S(=O)(=O)c1ccc(Cl)cc1` yielded an inhibition [1] of 1.4% and an ALDH activity (NADH formation rate) [2] of 14.6 nM/min.
